In ChEMBL document CHEMBL1629418, “Spiroimidazolidinone NPC1L1 inhibitors. Part 2: structure-activity studies and in vivo efficacy” (Bioorg Med Chem Lett, 2010):
pIC50: −log10 of the molar value. Values belong to the compound of their own block, whether it stands above or below them.

How the values were obtained:
Mus musculus [1] = test: Inhibition of cholesterol-absorption in mouse at 10 mg/kg, po; assay type: functional
Summary of the method: (§1)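 Male C57BL/6 mice received compound orally as a suspension in 0.2 mL of 0.25% methocel. After 30 min, mice were given 0.2 mL oral [3H]cholesterol in IntraLipid. Mice were euthanized at 1.5 h or 5 h. Plasma [3H]cholesterol was counted from cardiac-puncture blood; liver was saponified for [3H]cholesterol. Six data points per dose were averaged; % inhibition reported.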

[2] = target: T1, NPC1-like intracellular cholesterol transporter 1 (Homo sapiens, UniProt Q9UHC9); test: Displacement of [35S](2S,3S,4S,5R,6S)-6-(4-((2S,3R)-3-((S)-3-(4-fluorophenyl)-3-hydroxypropyl)-1-(4-(3-(methylsulfonamido)prop-1-ynyl)phenyl)-4-oxoazetidin-2-yl)phenoxy)-3,4,5-trihydroxytetrahydro-2H-pyran-2-carboxylic acid from human NCP1L1 expressed in HEK 293; assay type: cell-based, HEK293
T1 sequence (Q9UHC9 whole entry): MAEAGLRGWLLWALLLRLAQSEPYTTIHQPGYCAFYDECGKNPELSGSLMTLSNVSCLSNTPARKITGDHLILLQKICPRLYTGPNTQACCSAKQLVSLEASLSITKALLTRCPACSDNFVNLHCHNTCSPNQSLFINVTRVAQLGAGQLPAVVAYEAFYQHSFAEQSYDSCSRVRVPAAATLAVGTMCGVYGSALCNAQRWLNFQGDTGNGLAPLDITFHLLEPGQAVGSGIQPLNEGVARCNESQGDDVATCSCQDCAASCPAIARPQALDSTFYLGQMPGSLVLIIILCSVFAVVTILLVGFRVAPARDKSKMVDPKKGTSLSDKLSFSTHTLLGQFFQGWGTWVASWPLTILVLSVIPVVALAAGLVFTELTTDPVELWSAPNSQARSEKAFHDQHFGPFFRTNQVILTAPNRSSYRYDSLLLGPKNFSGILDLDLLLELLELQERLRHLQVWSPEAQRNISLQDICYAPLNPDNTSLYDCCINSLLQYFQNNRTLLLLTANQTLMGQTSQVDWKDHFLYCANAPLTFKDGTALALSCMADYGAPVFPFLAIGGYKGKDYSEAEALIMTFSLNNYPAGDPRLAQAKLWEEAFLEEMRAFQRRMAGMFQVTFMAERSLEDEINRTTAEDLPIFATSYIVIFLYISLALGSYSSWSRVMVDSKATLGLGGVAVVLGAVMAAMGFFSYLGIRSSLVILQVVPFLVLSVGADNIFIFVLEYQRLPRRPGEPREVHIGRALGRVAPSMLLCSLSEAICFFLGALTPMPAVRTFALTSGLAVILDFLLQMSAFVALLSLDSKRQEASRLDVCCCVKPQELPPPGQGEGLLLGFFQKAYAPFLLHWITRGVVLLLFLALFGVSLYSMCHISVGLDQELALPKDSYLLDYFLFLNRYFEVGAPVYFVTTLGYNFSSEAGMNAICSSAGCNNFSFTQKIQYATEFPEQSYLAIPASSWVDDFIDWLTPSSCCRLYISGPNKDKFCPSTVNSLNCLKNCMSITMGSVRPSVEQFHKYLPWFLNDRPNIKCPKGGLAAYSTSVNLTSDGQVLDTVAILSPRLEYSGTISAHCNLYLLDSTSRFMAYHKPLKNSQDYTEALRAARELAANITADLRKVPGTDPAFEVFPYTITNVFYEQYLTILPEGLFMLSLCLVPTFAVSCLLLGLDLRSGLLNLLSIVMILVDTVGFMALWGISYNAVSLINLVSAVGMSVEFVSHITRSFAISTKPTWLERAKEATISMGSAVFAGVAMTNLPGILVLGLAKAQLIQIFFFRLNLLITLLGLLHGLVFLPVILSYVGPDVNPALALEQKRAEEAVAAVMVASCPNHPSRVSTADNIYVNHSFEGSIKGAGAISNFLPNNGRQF

Mus musculus [3] = test: Inhibition of cholesterol-absorption in mouse plasma at 100 mg/kg, po; assay type: functional; summary of the method: as §1
[4] = target: NPC1-like intracellular cholesterol transporter 1 (Mus musculus) (UniProt Q6T3U4); test: Displacement of [35S](2S,3S,4S,5R,6S)-6-(4-((2S,3R)-3-((S)-3-(4-fluorophenyl)-3-hydroxypropyl)-1-(4-(3-(methylsulfonamido)prop-1-ynyl)phenyl)-4-oxoazetidin-2-yl)phenoxy)-3,4,5-trihydroxytetrahydro-2H-pyran-2-carboxylic acid from mouse NCP1L1 expressed in mouse brush border membrane; assay type: cell membranes
Chain of NPC1-like intracellular cholesterol transporter 1 (Mus musculus) (Q6T3U4 21-1333 limits assumed): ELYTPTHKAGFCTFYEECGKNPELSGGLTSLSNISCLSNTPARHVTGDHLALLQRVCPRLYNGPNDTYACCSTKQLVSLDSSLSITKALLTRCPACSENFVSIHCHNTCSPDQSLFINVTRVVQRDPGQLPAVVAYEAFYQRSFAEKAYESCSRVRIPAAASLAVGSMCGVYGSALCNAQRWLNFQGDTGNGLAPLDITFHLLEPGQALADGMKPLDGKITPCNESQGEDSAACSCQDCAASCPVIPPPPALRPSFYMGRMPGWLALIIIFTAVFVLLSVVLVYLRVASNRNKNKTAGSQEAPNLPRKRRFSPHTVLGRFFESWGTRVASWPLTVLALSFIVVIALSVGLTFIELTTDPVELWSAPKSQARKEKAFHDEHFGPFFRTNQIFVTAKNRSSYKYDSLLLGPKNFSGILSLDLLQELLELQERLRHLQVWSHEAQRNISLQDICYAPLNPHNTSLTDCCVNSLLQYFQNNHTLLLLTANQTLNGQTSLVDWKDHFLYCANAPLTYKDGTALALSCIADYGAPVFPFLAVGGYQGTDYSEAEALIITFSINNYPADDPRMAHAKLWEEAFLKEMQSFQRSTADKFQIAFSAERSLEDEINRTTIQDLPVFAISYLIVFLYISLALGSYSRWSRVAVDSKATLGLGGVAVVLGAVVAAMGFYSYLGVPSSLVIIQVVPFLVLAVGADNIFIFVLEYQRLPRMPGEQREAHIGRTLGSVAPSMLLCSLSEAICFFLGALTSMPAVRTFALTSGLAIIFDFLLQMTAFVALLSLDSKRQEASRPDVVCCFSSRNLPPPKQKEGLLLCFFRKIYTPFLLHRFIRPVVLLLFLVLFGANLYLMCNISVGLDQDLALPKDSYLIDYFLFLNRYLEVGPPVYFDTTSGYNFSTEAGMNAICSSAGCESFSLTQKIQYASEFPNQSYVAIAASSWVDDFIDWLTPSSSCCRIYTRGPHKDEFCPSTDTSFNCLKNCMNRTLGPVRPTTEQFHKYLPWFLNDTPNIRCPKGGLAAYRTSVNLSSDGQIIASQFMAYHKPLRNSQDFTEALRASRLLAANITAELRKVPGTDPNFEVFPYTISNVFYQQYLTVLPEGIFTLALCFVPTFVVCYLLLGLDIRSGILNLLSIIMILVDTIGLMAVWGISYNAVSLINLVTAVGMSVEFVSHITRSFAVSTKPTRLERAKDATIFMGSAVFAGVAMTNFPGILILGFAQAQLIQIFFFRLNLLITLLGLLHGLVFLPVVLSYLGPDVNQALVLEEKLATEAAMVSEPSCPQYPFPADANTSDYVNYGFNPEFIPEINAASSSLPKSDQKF

Mus musculus [5] = test: Inhibition of cholesterol-absorption in mouse plasma at 10 mg/kg, po; assay type: functional; summary of the method: as §1
Mus musculus [6] = test: Inhibition of cholesterol-absorption in mouse plasma at 30 mg/kg, po; assay type: functional; summary of the method: as §1
Mus musculus [7] = test: Inhibition of [3H]cholesterol absorption in C57BL/6 mouse plasma at 10 mg/kg, po after 1.5 hrs; assay type: functional; conditions: C57BL/6, Plasma; summary of the method: as §1
Mus musculus [8] = test: Inhibition of [3H]cholesterol absorption in C57BL/6 mouse plasma at 30 mg/kg, po after 1.5 hrs; assay type: functional; conditions: C57BL/6, Plasma; summary of the method: as §1
Mus musculus [9] = test: Inhibition of [3H]cholesterol absorption in C57BL/6 mouse plasma at 100 mg/kg, po after 1.5 hrs; assay type: functional; conditions: C57BL/6, Plasma; summary of the method: as §1
Mus musculus [10] = test: Inhibition of [3H]cholesterol absorption in C57BL/6 mouse plasma at 100 mg/kg, po after 5 hrs; assay type: functional; conditions: C57BL/6, Plasma; summary of the method: as §1
Mus musculus [11] = test: Inhibition of [3H]cholesterol absorption in C57BL/6 mouse plasma at 1 mg/kg, po after 1.5 hrs; assay type: functional; conditions: C57BL/6, Plasma; summary of the method: as §1
Mus musculus [12] = test: Inhibition of [3H]cholesterol absorption in C57BL/6 mouse plasma at 1 mg/kg, po after 5 hrs; assay type: functional; conditions: C57BL/6, Plasma; summary of the method: as §1
Mus musculus [13] = test: Inhibition of cholesterol-absorption in mouse liver at 100 mg/kg, po; assay type: functional; summary of the method: as §1
[14] = target: T2, NPC1-like intracellular cholesterol transporter 1 (Homo sapiens) (UniProt Q9UHC9); test: Binding affinity to human NPC1L1
T2 sequence (whole entry): T1 sequence (Q9UHC9 whole entry)

Compound: COC(=O)CCNC(=O)CN1CN(c2ccccc2)C2(CCN(C(=O)c3ccc(C(C)(C)C)cc3)CC2)C1=O
inhibition in vivo at 10 mg/kg (Mus musculus [1]): 44%

pIC50 [2]: 5.60
IC50 [4]: 40 µM
Compound: CCc1nn(CC)c(C2CCN(C(=O)CN3CN(c4ccccc4)C4(CCN(C(=O)c5ccc(C(C)(C)C)cc5)CC4)C3=O)CC2)c1C
inhibition in vivo at 100 mg/kg (Mus musculus [3]): 62%
inhibition in vivo at 10 mg/kg (Mus musculus [5]): 35%
inhibition in vivo at 30 mg/kg (Mus musculus [6]): 48%
inhibition in vivo at 10 mg/kg (Mus musculus [7]): 35%
inhibition in vivo at 30 mg/kg (Mus musculus [8]): 48%
inhibition in vivo at 100 mg/kg (Mus musculus [9]): 62%
inhibition in vivo at 100 mg/kg (Mus musculus [10]): 67%

pIC50 [2]: 6.00
IC50 [4]: 49 µM
Compound: CC(C)(C)OC(=O)N1CCN(C(=O)CN2CN(c3ccccc3)C3(CCN(C(=O)c4ccc(C(C)(C)C)cc4)CC3)C2=O)CC1

Compound: O=C1[C@H](CC[C@H](O)c2ccc(F)cc2)[C@@H](c2ccc(O)cc2)N1c1ccc(F)cc1 [EZETIMIBE]
inhibition in vivo at 1 mg/kg (Mus musculus [11]): 7%
inhibition in vivo at 1 mg/kg (Mus musculus [12]): 90%

Compound: CC(C)(C)OC(=O)NCCCCNC(=O)CN1CN(c2ccccc2)C2(CCN(C(=O)c3ccc(C(C)(C)C)cc3)CC2)C1=O
inhibition in vivo at 10 mg/kg (Mus musculus [1]): 7%

Compound: COC(=O)CCCNC(=O)CN1CN(c2ccccc2)C2(CCN(C(=O)c3ccc(C(C)(C)C)cc3)CC2)C1=O
inhibition in vivo at 10 mg/kg (Mus musculus [1]): 35%

pIC50 [2]: 5.77
Compound: O=C(CN1CN(c2ccccc2)C2(CCN(C(=O)c3ccc(C4CCCCC4)cc3)CC2)C1=O)NCCCCO
inhibition in vivo at 10 mg/kg (Mus musculus [1]): 52%

pIC50 [2]: 5.32
IC50 [4]: 19 µM
Compound: O=C(CN1CN(c2ccccc2)C2(CCN(C(=O)c3ccc(C4CCCCC4)cc3)CC2)C1=O)N1CCN(C(=O)c2ccccc2)CC1
inhibition in vivo at 100 mg/kg (Mus musculus [3]): 52%
inhibition in vivo at 100 mg/kg (Mus musculus [13]): 46%

pIC50 [2]: 5.46
IC50 [4]: 49 µM
Compound: CC(C)(C)OC(=O)N1CCN(C(=O)CN2CN(c3ccccc3)C3(CCN(C(=O)c4ccc(C5CCCCC5)cc4)CC3)C2=O)CC1
inhibition in vivo at 100 mg/kg (Mus musculus [3]): 4.5%
inhibition in vivo at 100 mg/kg (Mus musculus [13]): 58%

pIC50 [2]: 5.60
Compound: CS(=O)(=O)NCCCNC(=O)CN1CN(c2ccccc2)C2(CCN(C(=O)c3ccc(C4CCCCC4)cc3)CC2)C1=O
inhibition in vivo at 10 mg/kg (Mus musculus [1]): 42%
inhibition in vivo at 100 mg/kg (Mus musculus [3]): < 5%
inhibition in vivo at 100 mg/kg (Mus musculus [13]): < 5%

pIC50 [2]: 5.09
Compound: CC(C)(C)c1ccc(C(=O)N2CCC3(CC2)C(=O)N(CC(=O)N2CCCC(CO)C2)CN3c2ccccc2)cc1 (configuration not stated)

pIC50 [2]: 5.48
Compound: CCN(CC)C(=O)C1CCCN(C(=O)CN2CN(c3ccccc3)C3(CCN(C(=O)c4ccc(C5CCCCC5)cc4)CC3)C2=O)C1 (configuration not stated)

pIC50 [2]: 4.72
Compound: CC(C)(C)c1ccc(C(=O)N2CCC3(CC2)C(=O)N(CC(=O)N2CCN(S(C)(=O)=O)CC2)CN3c2ccccc2)cc1

pIC50 [2]: 4.85
Compound: O=C(CN1CN(c2ccccc2)C2(CCN(C(=O)c3ccc(C4CCCCC4)cc3)CC2)C1=O)NCCCO
inhibition in vivo at 10 mg/kg (Mus musculus [1]): 42%
inhibition in vivo at 100 mg/kg (Mus musculus [3]): 43%
inhibition in vivo at 100 mg/kg (Mus musculus [13]): 70%

pIC50 [2]: 4.91
Compound: CC(C)(C)c1ccc(C(=O)N2CCC3(CC2)C(=O)N(CC(=O)N2CCCC(O)C2)CN3c2ccccc2)cc1 (configuration not stated)

pIC50 [2]: 5.96
Compound: O=C(CN1CN(c2ccccc2)C2(CCN(C(=O)c3ccc(C4CCCCC4)cc3)CC2)C1=O)N1CCC(CO)CC1

pIC50 [2]: 5.08
Compound: CC(C)(C)c1ccc(C(=O)N2CCC3(CC2)C(=O)N(CC(=O)NCCCCO)CN3c2ccccc2)cc1

pIC50 [2]: 5.49
Compound: CC(C)(C)OC(=O)NCCCNC(=O)CN1CN(c2ccccc2)C2(CCN(C(=O)c3ccc(C(C)(C)C)cc3)CC2)C1=O

pIC50 [2]: 6.05
Compound: CCOC(=O)C1CCN(C(=O)CN2CN(c3ccccc3)C3(CCN(C(=O)c4ccc(C5CCCCC5)cc4)CC3)C2=O)CC1

pIC50 [2]: 4.93
Compound: CC(C)(C)c1ccc(C(=O)N2CCC3(CC2)C(=O)N(CC(=O)N2CCCCC2CO)CN3c2ccccc2)cc1 (configuration not stated)

Activity [14]: 2.5 µM
Compound: CC(C)(C)c1ccc(C(=O)N2CCC3(CC2)C(=O)N(CC(=O)N2CCCCC2)CN3c2ccccc2)cc1

pIC50 [2]: 5.03
Compound: CC(C)(C)OC(=O)NCCNC(=O)CN1CN(c2ccccc2)C2(CCN(C(=O)c3ccc(C(C)(C)C)cc3)CC2)C1=O

pIC50 [2]: 5.60
Compound: CC(C)(C)OC(=O)NCC1CCN(C(=O)CN2CN(c3ccccc3)C3(CCN(C(=O)c4ccc(C5CCCCC5)cc4)CC3)C2=O)CC1

pIC50 [2]: 5.26
Compound: CC(C)(C)OC(=O)NCCCCNC(=O)CN1CN(c2ccccc2)C2(CCN(C(=O)c3ccc(C4CCCCC4)cc3)CC2)C1=O
